Results published in ChEMBL document CHEMBL3526119, “Effect of the CYP2C8 genotype on the pharmacokinetics and pharmacodynamics of repaglinide” (Drug Metab Dispos, 2011).

Assays:
[1] = Oral clearance in healthy white human with CYP2C8*3/*3 genotype at 2 mg, po; assay type: ADME, organism-based; details: in vivo
How it was run: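 Repaglinide was assayed by LC-MS/MS with diclofenac internal standard (LLOQ 0.098 µg/L). Noncompartmental analysis gave AUC by linear/log-linear trapezoidal rule extrapolated to infinity. Weight-adjusted oral clearance = dose/(AUC × body weight).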

Homo sapiens = test: Mean change in insulin concentration in healthy white human plasma with SLCO1B1 521TT/CYP2C8*1/*1 combined genotype at 2 mg, po; assay type: ADME, organism-based; details: in vivo
How it was run: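 Healthy Caucasians got a single 2 mg oral dose and were genotyped for CYP2C8*3 and SLCO1B1 521T>C. Plasma insulin was sampled from pre-dose to 6 h and measured by solid-phase enzyme-labelled chemiluminescent immunometric assay (calibration 2–300 mU/l). Mean change is the average of post-dose values minus baseline up to 6 h, summarised per genotype group.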

CL/F [1]: 8 mL/min/kg | Activity (Homo sapiens): 7.1 mU/l
SMILES: CCOc1cc(CC(=O)N[C@@H](CC(C)C)c2ccccc2N2CCCCC2)ccc1C(=O)O [REPAGLINIDE]
